According to ChEMBL document CHEMBL1142063, “Synthesis of omeprazole analogues and evaluation of these as potential inhibitors of the multidrug efflux pump NorA of Staphylococcus aureus” (2007):
Activity calls are given as the source filed them. The rule behind the calls is not given here.

How the values were obtained:
Staphylococcus aureus [1] = experiment: Antibacterial activity against Staphylococcus aureus SA1199 at 5 ug by disk diffusion method; conditions: read-out: IZ
Staphylococcus aureus [2] = experiment: Increase in 5 ug sparfloxacin antibacterial activity against Staphylococcus aureus SA1199B mutant overexpressing NorA at 32 ug/ml by disk diffusion method; format: functional
In short: (§1)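 Agar diffusion on Mueller-Hinton agar (adjusted to 20 μg/ml Ca²⁺ and 10 μg/ml Mg²⁺), used plain or with the efflux inhibitor incorporated at the stated concentration. Disks were 5 μg for the fluoroquinolones and 30 μg for chloramphenicol. Plates were incubated overnight at 37°C, and inhibition zone diameters were measured. Values are means of at least three independent experiments.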

Staphylococcus aureus [3] = experiment: Increase in 5 ug sparfloxacin antibacterial activity against Staphylococcus aureus SA1199B mutant overexpressing NorA at 64 ug/ml by disk diffusion method; format: functional
In short: as §1

Staphylococcus aureus [4] = experiment: Increase in 16 ug/ml Norfloxacin accumulation in Staphylococcus aureus SA1199B mutant overexpressing NorA measured per mg of cell protein at 128 ug/ml after 5 mins; format: functional, organism-based
In short: (§2)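 SA-1199B was grown to mid-exponential phase in MH broth (4–5 h, 37°C, shaken), then washed and resuspended in 50 mM sodium phosphate, pH 7.0. Cells got norfloxacin at one-quarter MIC, alone or with inhibitor at 128 μg/ml. At 5–20 min, cells were spun through silicone-paraffin oil into orthophosphoric acid. Norfloxacin was measured by HPLC fluorescence (ex 240/[…]) as ng/mg BCA protein. Means of triplicate experiments.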

Staphylococcus aureus [5] = experiment: Increase in 5 ug ofloxacin antibacterial activity against Staphylococcus aureus SA1199B mutant overexpressing NorA at 128 ug/ml by disk diffusion method; format: functional
In short: as §1

Staphylococcus aureus [6] = experiment: Increase in 5 ug moxifloxacin antibacterial activity against Staphylococcus aureus SA1199B mutant overexpressing NorA at 32 ug/ml by disk diffusion method; format: functional
In short: as §1

Staphylococcus aureus [7] = experiment: Increase in 5 ug ciprofloxacin antibacterial activity against Staphylococcus aureus SA1199B mutant overexpressing NorA at 128 ug/ml by disk diffusion method; format: functional
In short: as §1

Staphylococcus aureus [8] = experiment: Increase in 5 ug ciprofloxacin antibacterial activity against Staphylococcus aureus SA1199B mutant overexpressing NorA at 64 ug/ml by disk diffusion method; format: functional
In short: as §1

Staphylococcus aureus [9] = experiment: Increase in 5 ug sparfloxacin antibacterial activity against Staphylococcus aureus SA1199B mutant overexpressing NorA at 16 ug/ml by disk diffusion method; format: functional
In short: as §1

Staphylococcus aureus [10] = experiment: Increase in 5 ug ofloxacin antibacterial activity against Staphylococcus aureus SA1199B mutant overexpressing NorA at 32 ug/ml by disk diffusion method; format: functional
In short: as §1

Staphylococcus aureus [11] = experiment: Increase in 5 ug moxifloxacin antibacterial activity against Staphylococcus aureus SA1199B mutant overexpressing NorA at 128 ug/ml by disk diffusion method; format: functional
In short: as §1

Staphylococcus aureus [12] = experiment: Increase in 30 ug chloramphenicol antibacterial activity against Staphylococcus aureus SA1199B mutant overexpressing NorA at 64 ug/ml by disk diffusion method; format: functional
In short: as §1

Staphylococcus aureus [13] = experiment: Increase in 5 ug sparfloxacin antibacterial activity against Staphylococcus aureus SA1199B mutant overexpressing NorA at 128 ug/ml by disk diffusion method; format: functional
In short: as §1

Staphylococcus aureus [14] = experiment: Increase in 30 ug chloramphenicol antibacterial activity against Staphylococcus aureus SA1199B mutant overexpressing NorA at 32 ug/ml by disk diffusion method; format: functional
In short: as §1

Staphylococcus aureus [15] = experiment: Increase in 16 ug/ml Norfloxacin accumulation in Staphylococcus aureus SA1199B mutant overexpressing NorA at 128 ug/ml after 20 mins; format: functional
In short: as §2

Staphylococcus aureus [16] = experiment: Increase in 5 ug moxifloxacin antibacterial activity against Staphylococcus aureus SA1199B mutant overexpressing NorA at 16 ug/ml by disk diffusion method; format: functional
In short: as §1

Staphylococcus aureus [17] = experiment: Increase in 5 ug ofloxacin antibacterial activity against Staphylococcus aureus SA1199B mutant overexpressing NorA at 64 ug/ml by disk diffusion method; format: functional
In short: as §1

Staphylococcus aureus [18] = experiment: Increase in 5 ug Norfloxacin antibacterial activity against Staphylococcus aureus SA1199B mutant overexpressing NorA at 64 ug/ml by disk diffusion method; format: functional
In short: as §1

Staphylococcus aureus [19] = experiment: Increase in 64 ug/ml Norfloxacin antibacterial activity against Staphylococcus aureus SA1199B mutant overexpressing NorA at 128 ug/ml by checker board method; format: functional
Staphylococcus aureus [20] = experiment: Increase in 30 ug chloramphenicol antibacterial activity against Staphylococcus aureus SA1199B mutant overexpressing NorA at 16 ug/ml by disk diffusion method; format: functional
In short: as §1

Staphylococcus aureus [21] = experiment: Increase in 5 ug levofloxacin antibacterial activity against Staphylococcus aureus SA1199B mutant overexpressing NorA at 16 ug/ml by disk diffusion method; format: functional
In short: as §1

Staphylococcus aureus [22] = experiment: Increase in 30 ug chloramphenicol antibacterial activity against Staphylococcus aureus SA1199B mutant overexpressing NorA at 128 ug/ml by disk diffusion method; format: functional
In short: as §1

Staphylococcus aureus [23] = experiment: Increase in 16 ug/ml Norfloxacin accumulation in wild type Staphylococcus aureus SA1199 at 128 ug/ml after 20 mins; format: functional
In short: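 Mid-exponential SA-1199 cells were washed and resuspended in 50 mM sodium phosphate, pH 7.0. They were exposed at time zero to norfloxacin at one-quarter MIC, alone or with EPI at 128 μg/ml. At 5–20 min, cells were spun through silicone-paraffin oil into orthophosphoric acid. Lysate norfloxacin was measured by C18 HPLC with fluorescence detection (ex 240, em 280 nm) and normalized to BCA protein (ng/mg). Triplicate experiments, mean reported.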

Staphylococcus aureus [24] = experiment: Increase in 5 ug ciprofloxacin antibacterial activity against Staphylococcus aureus SA1199B mutant overexpressing NorA at 16 ug/ml by disk diffusion method; format: functional
In short: as §1

Staphylococcus aureus [25] = experiment: Increase in 5 ug levofloxacin antibacterial activity against Staphylococcus aureus SA1199B mutant overexpressing NorA at 64 ug/ml by disk diffusion method; format: functional
In short: as §1

Staphylococcus aureus [26] = experiment: Increase in 5 ug ofloxacin antibacterial activity against Staphylococcus aureus SA1199B mutant overexpressing NorA at 16 ug/ml by disk diffusion method; format: functional
In short: as §1

Staphylococcus aureus [27] = experiment: Increase in 5 ug Norfloxacin antibacterial activity against Staphylococcus aureus SA1199B mutant overexpressing NorA at 16 ug/ml by disk diffusion method; format: functional
In short: as §1

Staphylococcus aureus [28] = experiment: Increase in 5 ug levofloxacin antibacterial activity against Staphylococcus aureus SA1199B mutant overexpressing NorA at 128 ug/ml by disk diffusion method; format: functional
In short: as §1

Staphylococcus aureus [29] = experiment: Increase in 5 ug ciprofloxacin antibacterial activity against Staphylococcus aureus SA1199B mutant overexpressing NorA at 32 ug/ml by disk diffusion method; format: functional
In short: as §1

Staphylococcus aureus [30] = experiment: Antibacterial activity against Staphylococcus aureus; format: functional
In short: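 Tube broth dilution MIC against SA-1199 and NorA-overproducing SA-1199B in Mueller-Hinton broth with 20 μg/ml Ca²⁺ and 10 μg/ml Mg²⁺. Inoculum was a 4–5 h 37°C culture diluted 1/10 (≈10⁶ CFU/ml). Compound range was 512 to 1 μg/ml, dissolved in DMSO (final ≤4%).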

Staphylococcus aureus [31] = experiment: Increase in 5 ug Norfloxacin antibacterial activity against Staphylococcus aureus SA1199B mutant overexpressing NorA at 32 ug/ml by disk diffusion method; format: functional
In short: as §1

Staphylococcus aureus [32] = experiment: Increase in 5 ug Norfloxacin antibacterial activity against Staphylococcus aureus SA1199B mutant overexpressing NorA at 128 ug/ml by disk diffusion method; format: functional
In short: as §1

Staphylococcus aureus [33] = experiment: Increase in 5 ug moxifloxacin antibacterial activity against Staphylococcus aureus SA1199B mutant overexpressing NorA at 64 ug/ml by disk diffusion method; format: functional
In short: as §1

Staphylococcus aureus [34] = experiment: Increase in 16 ug/ml Norfloxacin accumulation in Staphylococcus aureus SA1199B mutant overexpressing NorA measured per milligram of cell protein at 128 ug/ml after 20 mins; format: functional, organism-based
In short: as §2

Staphylococcus aureus [35] = experiment: Increase in 5 ug levofloxacin antibacterial activity against Staphylococcus aureus SA1199B mutant overexpressing NorA at 32 ug/ml by disk diffusion method; format: functional
In short: as §1

Staphylococcus aureus [36] = experiment: Increase in 2 ug/ml Norfloxacin antibacterial activity against wild type Staphylococcus aureus SA1199 at 128 ug/ml by checker board method; format: functional
Staphylococcus aureus [37] = experiment: Antibacterial activity against Staphylococcus aureus SA1199B overexpressing NorA at 30 ug by disk diffusion method; format: functional; conditions: read-out: IZ
In short: as §1

Staphylococcus aureus [38] = experiment: Increase in 16 ug/ml Norfloxacin antibacterial activity against Staphylococcus aureus SA1199B mutant overexpressing NorA at 128 ug/ml after 24 hrs by time-kill curve method; format: functional, organism-based
In short: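 Log-phase SA-1199B inoculum at 10⁶ CFU/ml in MH broth with norfloxacin 16 μg/ml plus inhibitor 128 μg/ml, 37°C. Viable counts were taken by dilution plating in triplicate on MH agar at 0, 2, 4, 8 and 24 h. Results are expressed as log percentage survival, means of three experiments. Sensitivity limit was 1 log₁₀ CFU/ml.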

SMILES	zone of inhibition at 5 µg/disc (Staphylococcus aureus [1]) [mm]	inhibition zone (IZ) (Staphylococcus aureus [2]) [mm]	inhibition zone (IZ) (Staphylococcus aureus [3]) [mm]	Drug uptake (Staphylococcus aureus [4]) [ng/mg]	inhibition zone (IZ) (Staphylococcus aureus [5]) [mm]	inhibition zone (IZ) (Staphylococcus aureus [6]) [mm]	inhibition zone (IZ) (Staphylococcus aureus [7]) [mm]	inhibition zone (IZ) (Staphylococcus aureus [8]) [mm]	inhibition zone (IZ) (Staphylococcus aureus [9]) [mm]	inhibition zone (IZ) (Staphylococcus aureus [11]) [mm]	inhibition zone (IZ) (Staphylococcus aureus [13]) [mm]	Activity (Staphylococcus aureus [15]) [%]	MIC (Staphylococcus aureus [19]) [mg/L]	inhibition zone (IZ) (Staphylococcus aureus [22]) [mm]	Activity (Staphylococcus aureus [23]) [%]	inhibition zone (IZ) (Staphylococcus aureus [28]) [mm]	MIC (Staphylococcus aureus [30]) [mg/L]	inhibition zone (IZ) (Staphylococcus aureus [32]) [mm]	Drug uptake (Staphylococcus aureus [34]) [ng/mg]	MIC (Staphylococcus aureus [36]) [mg/L]	also measured
C[C@H]1COc2c(N3CCN(C)CC3)c(F)cc3c(=O)c(C(=O)O)cn1c23 [LEVOFLOXACIN]	30	–	–	–	–	–	–	–	–	–	–	–	–	–	–	–	–	–	–	–	–
COc1ccc2[nH]c([S+]([O-])Cc3ncc(C)c(OC)c3C)nc2c1 (stereo not drawn) [OMEPRAZOLE]	–	27	27	270	23	27	22	19	26	30	28	40	8	25	10	25	> 512	14	400	1	inhibition zone (IZ) (Staphylococcus aureus [10]): 18 mm; inhibition zone (IZ) (Staphylococcus aureus [12]): 24 mm; inhibition zone (IZ) (Staphylococcus aureus [14]): 24 mm; inhibition zone (IZ) (Staphylococcus aureus [16]): 27 mm; inhibition zone (IZ) (Staphylococcus aureus [17]): 20 mm; inhibition zone (IZ) (Staphylococcus aureus [18]): 12 mm; inhibition zone (IZ) (Staphylococcus aureus [20]): 24 mm; inhibition zone (IZ) (Staphylococcus aureus [21]): 21 mm; inhibition zone (IZ) (Staphylococcus aureus [24]): 13 mm; inhibition zone (IZ) (Staphylococcus aureus [25]): 23 mm; inhibition zone (IZ) (Staphylococcus aureus [26]): 18 mm; inhibition zone (IZ) (Staphylococcus aureus [27]): 6 mm; inhibition zone (IZ) (Staphylococcus aureus [29]): 15 mm; inhibition zone (IZ) (Staphylococcus aureus [31]): 6 mm; inhibition zone (IZ) (Staphylococcus aureus [33]): 29 mm; inhibition zone (IZ) (Staphylococcus aureus [35]): 21 mm
COC(=O)[C@H]1[C@H]2C[C@@H]3c4[nH]c5cc(OC)ccc5c4CCN3C[C@H]2C[C@@H](OC(=O)c2cc(OC)c(OC)c(OC)c2)[C@@H]1OC [RESERPINE]	–	27	27	270	21	28	22	20	27	28	28	40	8	25	10	24	> 512	13	400	1	inhibition zone (IZ) (Staphylococcus aureus [10]): 19 mm; inhibition zone (IZ) (Staphylococcus aureus [12]): 25 mm; inhibition zone (IZ) (Staphylococcus aureus [14]): 24 mm; inhibition zone (IZ) (Staphylococcus aureus [16]): 28 mm; inhibition zone (IZ) (Staphylococcus aureus [17]): 20 mm; inhibition zone (IZ) (Staphylococcus aureus [18]): 12 mm; inhibition zone (IZ) (Staphylococcus aureus [20]): 24 mm; inhibition zone (IZ) (Staphylococcus aureus [21]): 22 mm; inhibition zone (IZ) (Staphylococcus aureus [24]): 16 mm; inhibition zone (IZ) (Staphylococcus aureus [25]): 24 mm; inhibition zone (IZ) (Staphylococcus aureus [26]): 19 mm; inhibition zone (IZ) (Staphylococcus aureus [27]): 9 mm; inhibition zone (IZ) (Staphylococcus aureus [29]): 18 mm; inhibition zone (IZ) (Staphylococcus aureus [31]): 12 mm; inhibition zone (IZ) (Staphylococcus aureus [33]): 28 mm; inhibition zone (IZ) (Staphylococcus aureus [35]): 24 mm
C[C@@H]1CN(c2c(F)c(N)c3c(=O)c(C(=O)O)cn(C4CC4)c3c2F)C[C@H](C)N1 [SPARFLOXACIN]	30	–	–	–	–	–	–	–	–	–	–	–	–	–	–	–	–	–	–	–	–
O=C(N[C@H](CO)[C@H](O)c1ccc([N+](=O)[O-])cc1)C(Cl)Cl [CHLORAMPHENICOL]	–	–	–	–	–	–	–	–	–	–	–	–	–	–	–	–	–	–	–	–	zone of inhibition at 30 µg/disc (Staphylococcus aureus [37]): 24 mm
COc1ccc2[nH]c([S+]([O-])Cc3nc4cc(Cl)ccc4n4cccc34)nc2c1 (stereo not drawn)	–	–	–	270	26	–	25	–	–	28	28	40	4	27	10	27	> 512	18	400	1	Activity (Staphylococcus aureus [38]): Active
